Measurements: ChEMBL document CHEMBL4049428, “Exploring Derivatives of Quinazoline Alkaloid l-Vasicine as Cap Groups in the Design and Biological Mechanistic Evaluation of Novel Antitumor Histone Deacetylase Inhibitors” (J Med Chem, 2017)
The source made the active and inactive calls. The calls are words filed in the database; no cut-off is given here.

Experiments:
Homo sapiens [1] = organism: Homo sapiens; assay: Inhibition of HDAC in human HL60 cells assessed as increase in acetylated H4K5 levels after 48 hrs by Western blot analysis; assay type: cell-based
Outline: (§1)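 Cells seeded 2-4 h, treated 48 h with graded compound concentrations (SAHA control); histones acid-extracted (HEPES pH 9 buffer, 0.2 N HCl, 1 h on ice), Bradford-normalised, resolved on 18% SDS gels, blotted to PVDF, probed for acetyl-H3K18 and acetyl-H4K5 with H3 and β-actin loading controls; ECL detection.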

HL-60 [2] = assay: Induction of mitochondrial membrane potential loss in human HL60 cells at 0.125 uM measured after 48 hrs by Rh123 dye-based flow cytometric analysis (reference value: 5.6%); assay type: functional
Outline: (§2)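 Cells seeded in 6-well plates 2-4 h, then 48 h with compound; Rh-123 1 µM added for the final half hour; cells centrifuged, washed twice in PBS, resuspended in PBS, and Ψm loss quantified by flow cytometry as percentage of cells.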

HL-60 [3] = assay: Induction of reactive oxygen species in human HL60 cells at 5 uM measured after 48 hrs by H2DCFDA dye-based flow cytometric analysis (reference value: 0.4%); assay type: functional
Caco-2 = assay: Cytotoxicity against human Caco2 cells assessed as growth inhibition at 10 uM after 48 hrs by MTT assay; assay type: functional; settings: Caco-2, 48 h, read-out: GI
Outline: (§3)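 MTT assay, 48 h exposure; adherent lines seeded 12 h and suspension lines 4 h before compound. Media: RPMI-1640/10% FCS (THP-1, HL-60, Colo-205, Caco-2, A549), DMEM/10% FCS (A549, MIAPaCa-2, MCF-7). MTT 4 h, formazan dissolved in DMSO, absorbance 570 nm. Mean ± S.D of three experiments in triplicate; SAHA 5 µM reference.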

A549 [4] = assay: Cytotoxicity against human A549 cells assessed as growth inhibition at 10 uM after 48 hrs by MTT assay; assay type: functional; settings: A549, 48 h, read-out: GI; outline: as §3
THP-1 = assay: Cytotoxicity against human THP1 cells assessed as growth inhibition after 48 hrs by MTT assay; assay type: functional, cell-based; settings: THP-1, 48 h
A549 [5] = assay: Cytotoxicity against human A549 cells assessed as growth inhibition after 48 hrs by MTT assay; assay type: functional, cell-based; settings: A549, 48 h
MOLT-4 [6] = assay: Cytotoxicity against human MOLT4 cells assessed as growth inhibition after 48 hrs by MTT assay; assay type: functional, cell-based; settings: MOLT-4, 48 h
MCF7 [7] = assay: Cytotoxicity against human MCF7 cells assessed as growth inhibition after 48 hrs by MTT assay; assay type: functional, cell-based; settings: MCF7, 48 h
[8] = Inhibition of HDAC in human HeLa nuclear extract using Boc-Lys(Ac)-AMC as substrate measured after 30 mins by fluorometric analysis
[9] = Cytotoxicity against human FR2 cells assessed as growth inhibition after 48 hrs by MTT assay; assay type: ADME, cell-based; settings: FR2, 48 h
MCF-10A = assay: Cytotoxicity against human MCF10A cells assessed as growth inhibition after 48 hrs by MTT assay; assay type: ADME, cell-based
MOLT-4 [10] = assay: Induction of autophagy in human MOLT4 cells assessed as intracellular LC-3B distribution at 10 uM after 48 hrs by DAPI dye-based immunofluorescent microscopic analysis; assay type: functional, cell-based
Outline: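 After 48 h treatment (SAHA 1.0 µM control), cells put on poly-lysine coverslips, fixed 15 min in 4% paraformaldehyde, permeabilised with 0.1% Triton X-100, blocked in 10% BSA; anti-LC-3B 1:100 for 1 h, Alexa Fluor 488 secondary 1:500 for 1 h, DAPI 1 µg/ml counterstain; imaged with 60X oil objective.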

MOLT-4 [11] = assay: Induction of mitochondrial membrane potential loss in human MOLT4 cells at 10 uM measured after 48 hrs by Rh123 dye-based flow cytometric analysis (reference value: 90.4%); assay type: functional; outline: as §2
Homo sapiens [12] = organism: Homo sapiens; assay: Inhibition of HDAC in human MOLT4 cells assessed as increase in acetylated H3K18 levels after 48 hrs by Western blot analysis; assay type: cell-based; outline: as §1
PC-3 [13] = assay: Cytotoxicity against human PC3 cells assessed as growth inhibition at 10 uM after 48 hrs by MTT assay; assay type: functional; settings: PC-3, 48 h, read-out: GI
PC-3 [14] = assay: Cytotoxicity against human PC3 cells assessed as growth inhibition after 48 hrs by MTT assay; assay type: functional, cell-based; settings: PC-3, 48 h
MOLT-4 [15] = assay: Induction of autophagy in human MOLT4 cells assessed as acidic vacuole formation in cytoplasm at 10 uM after 48 hrs by acridine orange dye-based fluorescent microscopic analysis; assay type: functional, cell-based
Outline: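 Cells treated 48 h with a range of compound concentrations, SAHA 1.0 µM as positive control; acridine orange 1 µg/ml added 15 min before end at 37°C; cells washed in PBS and acidic vacuoles viewed by fluorescence microscopy.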

Homo sapiens [16] = organism: Homo sapiens; assay: Inhibition of HDAC in human HL60 cells assessed as increase in acetylated H3K18 levels after 48 hrs by Western blot analysis; assay type: cell-based; outline: as §1
COLO 205 = assay: Cytotoxicity against human COLO205 cells assessed as growth inhibition at 10 uM after 48 hrs by MTT assay; assay type: functional; settings: COLO 205, 48 h, read-out: GI; outline: as §3
MOLT-4 [17] = assay: Induction of mitochondrial membrane potential loss in human MOLT4 cells at 0.125 uM measured after 48 hrs by Rh123 dye-based flow cytometric analysis (reference value: 9.6%); assay type: functional; outline: as §2
MOLT-4 [18] = assay: Induction of reactive oxygen species in human MOLT4 cells at 5 uM measured after 48 hrs by H2DCFDA dye-based flow cytometric analysis (reference value: 1.1%); assay type: functional
MCF7 [19] = assay: Cytotoxicity against human MCF7 cells assessed as growth inhibition at 10 uM after 48 hrs by MTT assay; assay type: functional; settings: MCF7, 48 h, read-out: GI; outline: as §3
MOLT-4 [20] = assay: Induction of reactive oxygen species in human MOLT4 cells at 10 uM measured after 48 hrs by H2DCFDA dye-based flow cytometric analysis (reference value: 1.1%); assay type: functional
HL-60 [21] = assay: Induction of reactive oxygen species in human HL60 cells at 1 uM measured after 48 hrs by H2DCFDA dye-based flow cytometric analysis (reference value: 0.4%); assay type: functional
MOLT-4 [22] = assay: Induction of mitochondrial membrane potential loss in human MOLT4 cells assessed as intact mitochondrial membrane potential at 1 uM measured after 48 hrs by Rh123 dye-based flow cytometric analysis (reference value: 90.4%); assay type: functional; outline: as §2
HL-60 [23] = assay: Cytotoxicity against human HL60 cells assessed as growth inhibition at 10 uM after 48 hrs by MTT assay; assay type: functional; settings: HL-60, 48 h, read-out: GI; outline: as §3
MOLT-4 [24] = assay: Induction of mitochondrial membrane potential loss in human MOLT4 cells at 10 uM measured after 48 hrs by Rh123 dye-based flow cytometric analysis (reference value: 9.6%); assay type: functional; outline: as §2
MIA PaCa-2 = assay: Cytotoxicity against human MIAPaCa2 cells assessed as growth inhibition at 10 uM after 48 hrs by MTT assay; assay type: functional; settings: MIA PaCa-2, 48 h, read-out: GI; outline: as §3
Histone deacetylase 1 = Histone deacetylase 1 (Homo sapiens, UniProt Q13547); assay: Inhibition of HDAC 1 in human HeLa nuclear extract using HDAC substrate-3 measured after 60 mins by fluorometric analysis
Chain of Histone deacetylase 1 (Q13547 whole entry): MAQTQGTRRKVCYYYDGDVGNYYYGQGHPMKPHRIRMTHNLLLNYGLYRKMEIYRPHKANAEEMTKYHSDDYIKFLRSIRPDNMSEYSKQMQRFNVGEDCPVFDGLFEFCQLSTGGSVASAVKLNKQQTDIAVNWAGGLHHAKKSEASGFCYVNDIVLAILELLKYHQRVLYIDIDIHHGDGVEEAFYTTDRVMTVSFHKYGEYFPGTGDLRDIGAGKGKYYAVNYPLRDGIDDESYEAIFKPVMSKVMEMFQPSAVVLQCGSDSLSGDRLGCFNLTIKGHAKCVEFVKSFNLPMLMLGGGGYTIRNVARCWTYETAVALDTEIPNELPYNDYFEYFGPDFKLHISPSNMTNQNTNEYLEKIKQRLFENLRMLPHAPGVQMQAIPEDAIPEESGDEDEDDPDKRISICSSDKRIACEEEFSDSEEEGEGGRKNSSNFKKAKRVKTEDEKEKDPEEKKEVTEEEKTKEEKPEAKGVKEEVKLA

MOLT-4 [25] = assay: Cytotoxicity against human MOLT4 cells assessed as growth inhibition at 10 uM after 48 hrs by MTT assay; assay type: functional; settings: MOLT-4, 48 h, read-out: GI

O=C(CCCCCCC(=O)Nc1ccccc1CN1CC[C@H](O)C1)NO
inhibition (Homo sapiens [1]): Dose-dependent effect
Activity (HL-60 [2]): 7.5%
Activity (HL-60 [3]): 0%
inhibition of growth at 10 µM (Caco-2): 58%
inhibition of growth at 10 µM (A549 [4]): 84%
IC50 (THP-1): 1300 nM
IC50 (A549 [5]): 7000 nM
IC50 (MOLT-4 [6]): 810 nM
IC50 (MCF7 [7]): 1500 nM
IC50 [8]: 370 nM
IC50 [9]: 23000 nM
IC50 (MCF-10A): 37000 nM
Activity (MOLT-4 [10]): Active
Activity (MOLT-4 [11]): 32.5%
inhibition (Homo sapiens [12]): Dose-dependent effect
inhibition of growth at 10 µM (PC-3 [13]): 29%
IC50 (PC-3 [14]): 19000 nM
Activity (MOLT-4 [15]): Active
inhibition (Homo sapiens [16]): Dose-dependent effect
inhibition of growth at 10 µM (COLO 205): 92%
Activity (MOLT-4 [17]): 2.4%
Activity (MOLT-4 [18]): 1.9%
inhibition of growth at 10 µM (MCF7 [19]): 93%
Activity (MOLT-4 [20]): 0.9%
Activity (HL-60 [21]): 0.6%
Activity (MOLT-4 [22]): 95.1%
inhibition of growth at 10 µM (HL-60 [23]): 95%
Activity (MOLT-4 [24]): 67.5%
inhibition of growth at 10 µM (MIA PaCa-2): 93%
IC50 (Histone deacetylase 1): 415 nM
inhibition of growth at 10 µM (MOLT-4 [25]): 91%
